These results are taken from ChEMBL document CHEMBL2057101, “Fluorocyclines. 2. Optimization of the C-9 side-chain for antibacterial activity and oral efficacy” (J Med Chem, 2012).

Structures are written as SMILES. ≈ marks a conversion by molar mass, not a printed value. Some results are limits rather than exact numbers.

For one series, the system named is Streptococcus pyogenes. Put plainly: Antibacterial activity against Streptococcus pyogenes. The format is functional. A digest of the protocol:
(§1)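 MIC by broth microdilution in liquid medium per CLSI, in cation-adjusted Mueller Hinton broth made fresh and held at 4 °C before testing. Horse blood (defibrinated) added to the medium where appropriate. Runs were accepted only when the comparator antibiotics and ATCC QC strains fell within their recommended ranges.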

Series [1] has as its system Streptococcus pneumoniae. Put plainly: Antibacterial activity against Streptococcus pneumoniae SPN160. The format is functional. A digest of the protocol: (§2)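 Broth microdilution MIC following CLSI methods in cation-adjusted Mueller Hinton broth, prepared fresh and held at 4 °C before testing. Defibrinated horse blood added to the medium where appropriate. Runs accepted when quality control ranges for comparator antibiotics and ATCC QC strains were met.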

The subject of series [2] is Staphylococcus aureus. Put plainly: Antibacterial activity against tetracycline-resistant Staphylococcus aureus isolate SA158 expressing TetK gene. The format is functional.
The next series has as its system Moraxella catarrhalis. Put plainly: Antibacterial activity against Moraxella catarrhalis. The format is functional. In outline:
as §1

In series [3] the test system is Staphylococcus aureus. The series is described as follows: Antibacterial activity against tetracycline-susceptible Staphylococcus aureus ATCC 13709 Smith isolate SA100. The format is functional. In outline: as §2
Series [4] in a line: Oral bioavailability in rat. The format is ADME, organism-based. Conditions: in vivo.
Series [5] relates to Staphylococcus aureus. The series is described as follows: Antibacterial activity against Staphylococcus aureus ATCC 13709 infected in CD-1 mouse assessed as increase in survival at 30 mg/kg, po administered as single dose 1 hr post infection measured after 48 hrs post infection. The format is functional. In outline: (§3)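 Mouse septicemia screen: S. aureus grown to log phase, diluted in 5% mucin to give 90% mortality within 48 h, inoculum 1.98 × 10⁶ CFU/mouse, 0.5 mL intraperitoneal into female CD-1 mice (18−20 g). Six mice per group. Single 30 mg/kg oral gavage or 3 mg/kg IV dose 1 h post infection. Infection controls received sterile water vehicle. Survival recorded at 48 h.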

The subject of another series is Acinetobacter baumannii. Put plainly: Antibacterial activity against Acinetobacter baumannii. The format is functional. In outline:
as §1

For series [6], the system named is Escherichia coli. Put plainly: Antibacterial activity against Escherichia coli isolate EC155 expressing tetA gene. The format is functional. A digest of the protocol: as §1
For series [7], the system named is Staphylococcus aureus. Put plainly: Antibacterial activity against methicillin-resistant Staphylococcus aureus VL-137. The format is functional. A digest of the protocol:
as §2

Series [8] relates to Streptococcus pneumoniae. Put plainly: Antibacterial activity against tetracycline-resistant Streptococcus pneumoniae isolate 160 expressing tetM gene. The format is functional.
Series [9] relates to Staphylococcus aureus. The series is described as follows: Antibacterial activity against tetracycline-resistant Staphylococcus aureus isolate SA161 expressing TetM gene. The format is functional. A digest of the protocol:
as §2

Series [10] concerns Escherichia coli. The series is described as follows: Antibacterial activity against Escherichia coli ATCC 25922 isolate 107. The format is functional. In outline:
as §1

Series [11] relates to Haemophilus influenzae. The series is described as follows: Antibacterial activity against Haemophilus influenzae 551. The format is functional. A digest of the protocol: as §1
In series [12] the test system is Staphylococcus aureus. Put plainly: Antibacterial activity against Staphylococcus aureus ATCC 13709 infected in po dosed CD-1 mouse assessed as increase in survival administered as single dose 1 hr post infection measured after 48 hrs post infection. The format is functional. To be noted: ATCC 13709, po, read-out: PD50.
In a further series the test system is Klebsiella pneumoniae. Put plainly: Antibacterial activity against Klebsiella pneumoniae ATCC 13883. The format is functional. A digest of the protocol: as §1
In series [13] the test system is Staphylococcus aureus. The series is described as follows: Antibacterial activity against Staphylococcus aureus ATCC 13709 infected in CD-1 mouse assessed as increase in survival at 3 mg/kg, iv administered as single dose 1 hr post infection measured after 48 hrs post infection. The format is functional. A digest of the protocol:
as §3

The test system of series [14] is Streptococcus pneumoniae. Put plainly: Antibacterial activity against Streptococcus pneumoniae ATCC 49619 isolate 106. The format is functional. In outline: as §1
In series [15] the test system is Haemophilus influenzae. The series is described as follows: Antibacterial activity against Haemophilus influenzae 551 infected in immunocompetent Sprague-Dawley rat assessed as reduction in lung CFU per gram of tissue at 50 mg/kg, po administered 5, 24 and 48 hrs post infection measured after 72 hrs. The format is functional. A digest of the protocol: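 Male Sprague-Dawley rats (175–200 g), immunocompetent, infected intratracheally with H. influenzae 551 (0.05 mL) under light anesthesia. Dosing at 5, 24 and 48 h post infection: test agent 100 mg/kg/dose orally or 25 mg/kg/dose IV; azithromycin 50 mg/kg/dose orally. Six rats per dose. Lungs removed 72 h after treatment began, homogenized, serially diluted, plated on TSA-II, incubated overnight at 37 °C in 5% CO2; CFU/g lung calculated.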

On to `CN(C)[C@@H]1C(O)=C(C(N)=O)C(=O)[C@@]2(O)C(O)=C3C(=O)c4c(O)c(NC(=O)[C@@H]5CCN5C)cc(F)c4C[C@H]3C[C@@H]12`, for which the MIC (as a rule, the least concentration at which growth counts as inhibited) stood at 0.016 µg/mL (≈ 0.0294 µM) against Streptococcus pyogenes; 0.016 µg/mL (≈ 0.0294 µM) in the series on Streptococcus pneumoniae [1]; 0.016 µg/mL (≈ 0.0294 µM) against Staphylococcus aureus [2]; 0.016 µg/mL (≈ 0.0294 µM) against Moraxella catarrhalis; 0.016 µg/mL (≈ 0.0294 µM) against Staphylococcus aureus [3]; 1 µg/mL (≈ 1.84 µM) with Escherichia coli [6]. Besides, the MIC with Streptococcus pneumoniae [8] worked out at 0.016 µg/mL (≈ 0.0294 µM); with Staphylococcus aureus [9], 0.016 µg/mL (≈ 0.0294 µM); in the series with Escherichia coli [10] it was 0.016 µg/mL (≈ 0.0294 µM); with Klebsiella pneumoniae it was 0.063 µg/mL (≈ 0.116 µM); with Streptococcus pneumoniae [14] it was 0.016 µg/mL (≈ 0.0294 µM). The MIC50 stood at 0.016 µg/mL (≈ 0.0294 µM) in the series with Streptococcus pyogenes; 0.016 µg/mL (≈ 0.0294 µM) against Streptococcus pneumoniae [1]; 0.016 µg/mL (≈ 0.0294 µM) with Moraxella catarrhalis; 0.13 µg/mL (≈ 0.239 µM) against Acinetobacter baumannii; 0.031 µg/mL (≈ 0.0569 µM) in the series on Staphylococcus aureus [7]; 0.063 µg/mL (≈ 0.116 µM) against Haemophilus influenzae [11]. For the same compound, the MIC90 with Streptococcus pyogenes stood at 0.016 µg/mL (≈ 0.0294 µM); in the series with Streptococcus pneumoniae [1], 0.016 µg/mL (≈ 0.0294 µM); in the series with Moraxella catarrhalis, 0.016 µg/mL (≈ 0.0294 µM); with Acinetobacter baumannii, 1 µg/mL (≈ 1.84 µM); against Staphylococcus aureus [7], 1 µg/mL (≈ 1.84 µM); against Haemophilus influenzae [11] it was 0.25 µg/mL (≈ 0.459 µM). In addition, the bioavailability (in general, the share of a dose that reaches the circulation, judged against a reference dose that is usually intravenous) in series [4] worked out at 4.6%. Moreover, in the series with Staphylococcus aureus [5], the survival at 30 mg/kg is 83%. In addition, the ED50 in the series with Staphylococcus aureus [12] came to 14.3 mg/kg. Besides, the survival at 3 mg/kg in the series on Staphylococcus aureus [13] turned out to be 100%.
For the compound `CNC(=O)Nc1cc(F)c2c(c1O)C(=O)C1=C(O)[C@]3(O)C(=O)C(C(N)=O)=C(O)[C@@H](N(C)C)[C@@H]3C[C@@H]1C2`, the MIC in the series on Staphylococcus aureus [2] is 16 µg/mL (≈ 31.7 µM); against Staphylococcus aureus [3], 0.25 µg/mL (≈ 0.496 µM); with Escherichia coli [6] it was above 32 µg/mL; with Streptococcus pneumoniae [8], 0.5 µg/mL (≈ 0.991 µM); against Staphylococcus aureus [9], 2 µg/mL (≈ 3.96 µM); with Escherichia coli [10], 1 µg/mL (≈ 1.98 µM). Moreover, the results for the MIC against Klebsiella pneumoniae and against Streptococcus pneumoniae [14] were 4 µg/mL (≈ 7.93 µM) and 0.031 µg/mL (≈ 0.0615 µM), respectively. In addition, in the series on Staphylococcus aureus [5], the survival at 30 mg/kg was found to be 33%. Besides, in the series on Staphylococcus aureus [12], the ED50 was above 30 mg/kg. In addition, the survival at 3 mg/kg in the series with Staphylococcus aureus [13] was found to be 83%.
In the case of `CC(C)CCNc1cc(F)c2c(c1O)C(=O)C1=C(O)[C@]3(O)C(=O)C(C(N)=O)=C(O)[C@@H](N(C)C)[C@@H]3C[C@@H]1C2`, the MIC is 0.13 µg/mL (≈ 0.251 µM) in the series with Staphylococcus aureus [2]; 0.25 µg/mL (≈ 0.483 µM) against Staphylococcus aureus [3]; above 32 µg/mL against Escherichia coli [6]; 4 µg/mL (≈ 7.73 µM) in the series with Streptococcus pneumoniae [8]; 0.5 µg/mL (≈ 0.966 µM) against Staphylococcus aureus [9]; above 32 µg/mL in the series on Escherichia coli [10]. The values for the MIC against Klebsiella pneumoniae and in the series with Streptococcus pneumoniae [14] were above 32 µg/mL and 2 µg/mL (≈ 3.86 µM), respectively. Besides, in the series on Staphylococcus aureus [5], the survival at 30 mg/kg amounted to 33%. Also, in the series with Staphylococcus aureus [12], the ED50 was above 60 mg/kg. The survival at 3 mg/kg with Staphylococcus aureus [13] was found to be 17%.
Take `CC[C@H]1OC(=O)[C@H](C)[C@@H](O[C@H]2C[C@@](C)(OC)[C@@H](O)[C@H](C)O2)[C@H](C)[C@@H](O[C@@H]2O[C@H](C)C[C@H](N(C)C)[C@H]2O)[C@](C)(O)C[C@@H](C)CN(C)[C@H](C)[C@@H](O)[C@]1(C)O` [AZITHROMYCIN]: in the series with Haemophilus influenzae [15], the log10CFU/g entry is “>=6”.
